Reference: the EternaBench riboswitch data

Tested on: MS2 coat protein
Experiment: apparent Kd, MS2 coat protein; higher = weaker binding; RNA-MaP array; FMN 200 µM where present
Summary of the method: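 Designs on Illumina sequencing-chip clusters, transcribed by stalled E. coli RNA polymerase, were exposed to SNAP-549-labelled MS2 coat protein in doubling steps from 0.7 or 1.5 nM up to 3 µM, without and then with constant ligand. The buffer held 100 mM Tris-HCl pH 7.5, 80 mM KCl, 4 mM MgCl2, BSA, DTT, yeast tRNA and Tween-20. Apparent Kd values are medians of filtered per-cluster binding-curve fits to green signal normalised to red-channel RNA signal and control-cluster median Fmax.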

[1] = designed as: OFF switch for flavin mononucleotide, no ligand
[2] = ligand present: flavin mononucleotide, designed as: OFF switch for flavin mononucleotide
[3] = designed as: ON switch for flavin mononucleotide, no ligand
[4] = ligand present: flavin mononucleotide, designed as: ON switch for flavin mononucleotide

Sequence	apparent Kd [1] [nM]	apparent Kd [2] [nM]	apparent Kd [3] [nM]	apparent Kd [4] [nM]
AUCAGCUUGACAGGAUAUACAUGACUGCGAAAGCAGUCUAUCUUAAUAACAUGAGGAUCACCCAUGUAGAAGGGUCGAGCUGAU	17.8	27	–	–
GAUUUAGAGCAGGAUAUCAUAGAAUUAUAUGAAUGAGAAGGGCUCACAUGAGGAUCACCCAUGUGGUCCUAGAU	21.1	167	–	–
UGAUCCGUGUAGGAUAUCUGUUGGCCGCCGACUGGAGAAGGGCACACAUGAGGAUCACCCAUGUGUGGGCAUAA	17.8	19.6	–	–
AAAAAACAUGAGGAUCACCCAUGUCAGGAUAUCAUAAAAAAAAAAAAAAAAAAAAAAGUGAGAAGGGACAAAAA	91.7	71.5	–	–
AUACUAAAUGAAGGAUAUCUAAGCAUAAACCUGAGAGAAGGUCAUUUUUACAUGAGGAUCACCCAUGUUGUGAUUAAUGGGUUA	71.8	144	–	–
GAGUGACAUGAGGAUCACCCAUGUGAGGAUAUCGGACGGACCAAAUUAACAACACCCGCGAGAAGGCACAUCGG	163	123	–	–
GUGCGGUAGGAGAAGGACGGAGGCUUCUUUUCAUACAUGAGGAUCACCCAUGUAGGAUAUCCUACCUCACGCGGCCUCCUUCUG	4.77	4.99	–	–
GCACGGCAUGUAGGAUAUCGAGCGCCGGGCGCUCGAGAAGGACAUGAGGAUCACCCAUGUAGUCUCAGUGAGAGACUGCUGUGC	18.3	36.2	–	–
GUUUCUAUAUGUUUUAUUUAACAGUCAGAAGGUGAUAAUACGACAUGAGGAUCACCCAUGUAAUUCAAGGAUAUGAUAUUAAUC	–	–	62.7	27.7
AUUAGUAUCUAGGAUAUCUAGUACAUAGUAUCUAGAGAAGGAGAUACAUGAGGAUCACCCAUGUUCUGUGUUCU	27.2	64.5	–	–
GACACGUAAGGAUAUUGAGGGUAGAUGUGAGUCUAGCCCGGCAAGAAGGUACAUGAGGAUCACCCAUGUCCCGG	13.6	17	–	–
CUUUUGUGAGGAUAUCAGUAGUAAAUAAAUAAAUUUACUACUGAGAAGGCACAUGAGGAUCACCCAUGUUCCUC	39.1	292	–	–
CUGAUGUCAGGAUAUCGGUGGCUCACUUGUGUGUGCCAGACCGAGAAGGGACAUGAGGAUCACCCAUGUCUUUA	20.2	46.2	–	–
GCGCUUAUACAGAAGGCCAUAUACAUGAGGAUCACCCAUGUUAUUUGGUGGAGGAUAUGUUUUUUAUUACAGGUUGAUGAGCGC	–	–	7.58	6.52
UCCUCACAUGAGGAUCACCCAUGUCAGGAUAUCUCACAGCUAAAGAAUAAAGGCUGCAAGAGAAGGGACACAAU	21.6	48.1	–	–
ACCUUACAUGAGGAUCACCCAUGUUAGGAUAUCUCGCUUUCGCUGUCACAGCGCAAGCAGAGAAGGGACACGGG	33.9	64.5	–	–
UGAAAUCAUGUAGGAUAUGCAUGGCGAAGCUACGCAGAAGGACAUGAGGAUCACCCAUGUGCUAGCUACCGAGUUCGGUGGCAA	103	215	–	–
AUGCCCUGAGGAUAUCUCAUCCCGCACAUGAGGAUCACCCAUGUUCUUCUCCGGGUUCCGAGAGAAGGCAGGCCUA	157	81.9	–	–
GUGCACACUCGAGGAUAUCGGAGUUUUCUUCUUUGAGAAGGCGAUUCGUGCCGUGUUAUUUUGGACAUGAGGAUCACCCAUGUG	–	–	66	36.8
CAAUGUCAAAAGGAUAUUGCCAGCAUAAAUGGUCGAGAAGGUUUGACAUGAGGAUCACCCAUGUAAUGAACCUG	14.6	51.2	–	–
GAGAGAGGGUGAGGAUAUUUAGUGAUAAUGAUAAGAGAAGGCACAGACAUGAGGAUCACCCAUGUGGGAAUAAUCCAGAGAGAG	–	–	298	290

Sequence	apparent Kd [1] [nM]	apparent Kd [2] [nM]	apparent Kd [3] [nM]	apparent Kd [4] [nM]
AAAAAACAUGAGGAUCACCCAUGUAAGGAUAUCUAAAAUAAAAGAAAAAUAAAGAAAAGGAGAAGGUACAAGGA	24.5	35.1	–	–
AAUUCGUGUCGAGGAUAUAUUAUAUGACAACAAACACAUACAUGAGGAUCACCCAUGUCCCAUGUAUAGAAGGCGAUGUGUGUG	–	–	260	228
GUCCUACAUGAGGAUCACCCAUGUAAGGAUAUGCUAGCGGUCGGAUGACUGACUGCUAGCAGAAGGUACAUGAU	15.2	24.9	–	–
CACGGUGAUGUAGGAUAUACGCUGGAAUACAGCGUAGAAGGACAUGAGGAUCACCCAUGUAAAGUGUCUCCGAAUAACACCGUG	33.8	63.3	–	–
CAGCGCUGUCGAGAGGAUAUGCAGUGAUGGACAUGAGGAUCACCCAUGUUAGCGAUAGCAUUACGGUAGAAGGCUCUACAGCUGC	–	–	18	15.1
CGUUUUAAACAAGGAUAUCAUUUGUGUACAAGUUUUACAUGAGGAUCACCCAUGUUAAAUGGUUUUGAGAAGGUGUUUAGAACG	–	–	31.1	25
ACCUUACAUGAGGAUCACCCAUGUUAGGAUAUCUCGCUUGCGCAAUCACAACGCAAGCAGAGAAGGGACGCGGG	29.1	33.4	–	–
AUUAUAUAGACAGGAUAUUGAUUAUUAUUUUAACAUGAGGAUCACCCAUGUAGCCUUAUGUAUAGCAAGAAGGGUCAUUUAUUA	135	206	–	–
GAAUAAUUGAUCCUUUUUUAUUACAUGAGGAUCACCCAUGUGCAGGAUAUCGAUUGUUUUAGUUUCGAGAAGGGCAAGAACUGU	219	255	–	–
AUAGGUUAAGGAGGAUAUAGAGGGAGAAGUACACAUGAGGAUCACCCAUGUAUUUAAUUAGUUUACUAGAAGGCUUAUGAUUGU	–	–	46.6	53.8
CAUUUACAGGGAGGAUAUACAUGAGGAUCACCCAUGUCAUCAUACGAUCUUUCUUUUGUAUGAGUGUAGAAGGCCCAACUACCA	13.6	14.6	–	–
UUGUUGUGAGGAUAUCCAAUAUAUGACAUGAGGAUCACCCAUGUUUCCACUCGUACCUCCGGAGAAGGCACUUAUU	31.7	28.7	–	–
AAAUCCGAAGGAUAUACAUCAAAAGCAAACUGACCCUCACGACAUGAGGAUCACCCAUGUAGAAGGUUGGAAAU	20.3	18.1	–	–
UUACUAUUACAGAAGGUUAAAUAAUAUAUAAAUGAAGGAUAUGUGACAUGAGGAUCACCCAUGUUUCACCCACAUGAGGAUCAU	8.62	7.41	–	–
GCGUAAUAGGUGUAGCUAGUCAUUCAAGAAGGGUGAAGAACAUGAGGAUCACCCAUGUGGUUUAUACAGGAUAUUGAUAUACGC	–	–	363	90.4
UCGACCAGCGCAACUCGAACAUGAGGAUCACCCAUGUACUCCAGAAGGCCGCCCAAGUACGGAGUGGAGGAUAUGGAGGUUCUC	–	–	56.9	86.1
GUCAGUGUGGUAGGAUAUCGAAACGGUCAGUUACGAGAAGGGCUACAUGAGGAUCACCCAUGUAUCCAGGAUCGGCUUACAGUA	6.16	6.27	–	–
CUUUAAGUCGAGAAGGACAUGAGGAUCACCCAUGUAGGAUAUCGAUUAGCUUGCAUCCCGAGCCGCAUCGGUGUGACUGGUGGG	–	–	36.5	7.83
GAUCGCCGUGUCAGGAUAUCUUGUGUACCCACGUUAGAGAAGGGACAUGAGGAUCACCCAUGUACCCUGGUUUU	17.6	19.2	–	–
UUCAAGUCAGGAUAUCCAUAUUUCUGAUAUAACGGUACUUUGGAGAAGGGACAUGAGGAUCACCCAUGUAAUCU	24.5	28.3	–	–
CAGCGAAAGCUGAAUCUGUAGAGAGAGGAUAUACAAGAAUAAGUCCAUACAUGAGGAUCACCCAUGUAGAAGGCUCUCUACAGU	7.28	25.4	–	–
